Measurements from ChEMBL document CHEMBL1140412, “F-18 stilbenes as PET imaging agents for detecting beta-amyloid plaques in the brain” (J Med Chem, 2005).

Target: Amyloid-beta precursor protein (Homo sapiens, UniProt P05067)
Experiment: Inhibition constant for I-125-IMPY binding to amyloid plaques in Alzheimers disease brain homogenates
Assay type: tissue-based
Method in brief: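 Competition binding in pooled postmortem AD cortical homogenates (dissected gray/white matter, ~100 mg wet tissue/ml PBS pH 7.4; 20-50 μg per tube). [¹²⁵I]IMPY at 0.04-0.06 nM; inhibitors 10^-5-10^-10 M in PBS with 0.1% BSA. Nonspecific binding with 600 nM IMPY. Incubated 2 hr at 37°C, GF/B filtration, PBS washes, gamma counting. Ki from nonlinear regression.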

Chain of Amyloid-beta precursor protein (P05067 whole entry): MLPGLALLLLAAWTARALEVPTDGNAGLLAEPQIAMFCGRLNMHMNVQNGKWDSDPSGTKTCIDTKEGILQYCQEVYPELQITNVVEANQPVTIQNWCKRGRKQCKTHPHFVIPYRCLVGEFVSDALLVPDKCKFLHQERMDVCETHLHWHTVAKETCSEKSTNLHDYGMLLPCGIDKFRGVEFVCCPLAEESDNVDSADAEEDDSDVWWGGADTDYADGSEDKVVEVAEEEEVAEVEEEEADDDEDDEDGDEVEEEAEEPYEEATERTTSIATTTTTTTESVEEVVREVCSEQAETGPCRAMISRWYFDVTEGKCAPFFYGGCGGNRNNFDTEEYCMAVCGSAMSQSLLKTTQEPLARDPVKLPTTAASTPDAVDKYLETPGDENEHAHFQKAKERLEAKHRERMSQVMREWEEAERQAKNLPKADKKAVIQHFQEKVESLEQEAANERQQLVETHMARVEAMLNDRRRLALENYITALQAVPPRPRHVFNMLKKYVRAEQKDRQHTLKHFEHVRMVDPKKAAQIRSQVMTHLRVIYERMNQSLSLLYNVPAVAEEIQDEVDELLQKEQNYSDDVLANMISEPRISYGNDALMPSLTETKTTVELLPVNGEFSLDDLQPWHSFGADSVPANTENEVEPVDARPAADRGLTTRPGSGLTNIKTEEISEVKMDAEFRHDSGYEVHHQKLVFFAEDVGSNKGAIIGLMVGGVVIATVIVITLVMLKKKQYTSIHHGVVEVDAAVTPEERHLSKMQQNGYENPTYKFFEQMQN

Question: With `Cc1ccc(S(=O)(=O)OCC(CO)COc2ccc(/C=C/c3ccc(N(C)C)cc3)cc2)cc1` (stereo not given) as the compound, how does the Ki read?
Answer: 150 nM

Question: With `CN(C)c1ccc(/C=C/c2ccc(O)cc2)cc1` as the compound, how does the Ki read?
Answer: 1.1 nM

Question: For `CN(C)c1ccc(/C=C/c2ccc(OCC3COC(C)(C)OC3)cc2)cc1`, which Ki is on record?
Answer: 59 nM

Question: For `CNc1ccc(/C=C/c2ccc(OCC(CO)CO)cc2)cc1`, which Ki is on record?
Answer: 32.5 nM

Question: `CN(C)c1ccc(/C=C/c2ccc(OCC(CO)CO)cc2)cc1` was tested. Which Ki did it give?
Answer: 38 nM
